Results taken from ChEMBL document CHEMBL4732199, “Potent and orally bioavailable CDK8 inhibitors: Design, synthesis, structure-activity relationship analysis and biological evaluation” (Eur J Med Chem, 2021).
Values belong to the compound of their own block, whether it stands above or below them. Activity calls are given as the source filed them. No cut-off for these calls is given here.

How the values were obtained:
[1] = test system: MV4-11; experiment: Growth inhibition of human MV4-11 cells after 72 hrs by resazurin staining based assay; type: functional
In short: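 MV4-11 leukaemia cells grown in medium with 10% FBS at 37 °C, 5% CO2. Growth was read by a 72-h resazurin viability assay. GI50 was obtained by nonlinear regression and reported as mean ± standard deviation of at least two replicates.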

[2] = molecular target: CDK8/Cyclin C (Homo sapiens, UniProt P49336); experiment: Inhibition of CDK8/cyclin C (unknown origin) using RBER-IRStide as substrate incubated for 60 mins in presence of [gamma33P]ATP by scintillation counting method; type: protein-complex assay
[3] = test system: HT-29; experiment: Growth inhibition human HT-29 cells after 72 hrs by resazurin or MTT assay; type: functional
In short: (§1)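 Tumour cell lines kept in RPMI-1640, DMEM or MEM with 10% FBS at 37 °C, 5% CO2, mycoplasma-free. Exposure lasted 72 h. Viability was read by MTT for adherent solid-tumour lines and by resazurin for suspension leukaemia lines. GI50 came from nonlinear regression, given as mean ± standard deviation of at least two replicates unless stated otherwise.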

[4] = molecular target: CDK2/Cyclin A2 (Homo sapiens) (UniProt P24941+P20248); experiment: Inhibition of CDK2/cyclin-A (unknown origin) at 1 uM; type: protein-complex assay
In short: (§2)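 Residual activity of each kinase with compound at 1 µM, measured in a contracted radioisotope-based kinase profiling assay and expressed as % kinase activity remaining.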

[5] = test system: T47D; experiment: Growth inhibition human T47D cells after 72 hrs by resazurin or MTT assay; type: functional; in short: as §1
[6] = test system: HCT-116; experiment: Growth inhibition human HCT-116 cells after 72 hrs by resazurin or MTT assay; type: functional; in short: as §1
[7] = test system: MDA-MB-231; experiment: Growth inhibition human MDA-MB-231 cells after 72 hrs by resazurin or MTT assay; type: functional; in short: as §1
[8] = molecular target: T1, Protein kinase C theta type (Homo sapiens, UniProt Q04759); experiment: Inhibition of human full length PKCtheta using histone H1 as substrate incubated for 40 mins in presence of [gamma-33P]-ATP by scintillation counting method
In short: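 IC50 measured in a contracted radiometric kinase assay with ATP at the experimentally determined Km(ATP) of each kinase. Apparent Ki was derived by Cheng-Prusoff: Ki = IC50/(1+[ATP]/Km(ATP)).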
Target sequence in this assay (Q04759 whole entry): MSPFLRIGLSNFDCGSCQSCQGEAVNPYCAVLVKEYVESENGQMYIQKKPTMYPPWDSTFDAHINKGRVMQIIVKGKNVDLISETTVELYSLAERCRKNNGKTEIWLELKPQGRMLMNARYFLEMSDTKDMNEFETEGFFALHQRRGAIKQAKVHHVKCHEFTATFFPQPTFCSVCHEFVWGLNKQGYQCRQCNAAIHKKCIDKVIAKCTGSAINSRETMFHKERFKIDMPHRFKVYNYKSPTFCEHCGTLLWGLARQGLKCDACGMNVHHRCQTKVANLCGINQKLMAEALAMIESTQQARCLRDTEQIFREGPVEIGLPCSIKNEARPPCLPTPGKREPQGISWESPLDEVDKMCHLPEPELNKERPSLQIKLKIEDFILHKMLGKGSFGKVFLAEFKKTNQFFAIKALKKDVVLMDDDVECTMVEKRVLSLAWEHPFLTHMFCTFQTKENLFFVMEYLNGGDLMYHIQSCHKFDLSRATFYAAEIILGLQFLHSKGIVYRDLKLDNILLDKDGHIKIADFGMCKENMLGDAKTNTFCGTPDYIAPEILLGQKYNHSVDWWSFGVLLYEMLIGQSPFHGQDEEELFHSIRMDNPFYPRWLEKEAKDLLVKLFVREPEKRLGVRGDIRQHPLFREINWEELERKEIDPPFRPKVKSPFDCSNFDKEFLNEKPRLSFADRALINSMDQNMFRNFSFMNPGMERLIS

[9] = molecular target: T1, Protein kinase C theta type; experiment: Inhibition of human full length PKCtheta at 1 uM using histone H1 as substrate incubated for 40 mins in presence of [gamma-33P]-ATP by scintillation counting method relative to control
In short: (§3)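 Single-point screen of residual kinase activity (%) at 1 µM compound. Run as a contract radiometric [γ-33P]-ATP kinase assay, either the KinaseProfiler service or the HotSpot assay. ATP was set at the experimentally determined Km(ATP) of each kinase.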
Target sequence in this assay (Q04759 whole entry, looked up): as the sequence (Q04759 whole entry) above

[10] = molecular target: CDK6/cyclin D3 (Homo sapiens) (UniProt P30281+Q00534); experiment: Inhibition of CDK6/cyclin-D3 (unknown origin) at 1 uM; type: protein-complex assay; in short: as §2
[11] = molecular target: CDK18/Cyclin Y (Homo sapiens) (UniProt Q07002+Q8ND76); experiment: Inhibition of CDK18/Cyclin Y (unknown origin) at 1 uM; type: protein-complex assay; in short: as §2
[12] = molecular target: CDK17/Cyclin-Y (Homo sapiens) (UniProt Q00537+Q8ND76); experiment: Inhibition of CDK17/Cyclin Y (unknown origin) at 1 uM; type: protein-complex assay; in short: as §2
[13] = test system: U-937; experiment: Growth inhibition human U-937 cells after 72 hrs by resazurin or MTT assay; type: functional; in short: as §1
[14] = molecular target: Glycogen synthase kinase-3 beta (Homo sapiens, UniProt P49841); experiment: Inhibition of human GSKbeta H350L mutant (2 to 3nd residues) using YRRAAVPPSPSLSRHSSPHQS(p) EDEEE as substrate incubated for 40 mins in presence of [gamma-33P]-ATP by scintillation counting method
In short: (§4)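 Outsourced radioisotope (HotSpot) kinase assay run by a contract lab, with ATP at the kinase's Km(ATP). The IC50 was converted to an apparent Ki by the Cheng-Prusoff equation, Ki = IC50/(1+[ATP]/Km(ATP)), using the experimentally determined Km(ATP).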

[15] = test system: A2780; experiment: Growth inhibition human A2780 cells after 72 hrs by resazurin or MTT assay; type: functional; in short: as §1
[16] = test system: MOLM-13; experiment: Growth inhibition human MOLM-13 cells after 72 hrs by resazurin or MTT assay; type: functional; in short: as §1
[17] = molecular target: Cyclin-dependent kinase 4/cyclin D1 (Homo sapiens) (UniProt P11802+P24385); experiment: Inhibition of CDK4/cyclin-D1 (unknown origin) at 1 uM; type: protein-complex assay; in short: as §2
[18] = molecular target: CDK9/cyclin T1 (Homo sapiens) (UniProt O60563+P50750); experiment: Inhibition of CDK9/Cyclin T1 (unknown origin) at 1 uM relative to control; type: protein-complex assay; in short: as §2
[19] = molecular target: CDK7/Cyclin H/MNAT1 (Homo sapiens) (UniProt P51946+P50613+P51948); experiment: Inhibition of CDK7/cyclin H/MNAT1 (unknown origin) at 1 uM; type: protein-complex assay; in short: as §2
[20] = molecular target: Cyclin-dependent kinase 1/cyclin B1 (Homo sapiens) (UniProt P06493+P14635); experiment: Inhibition of CDK1/cyclin-B (unknown origin) at 1 uM relative to control; type: protein-complex assay; in short: as §2
[21] = molecular target: T2, Cyclin-dependent kinase 5/CDK5 activator 1 (Homo sapiens) (UniProt Q00535+Q15078); experiment: Inhibition of CDK5/p25 (unknown origin) at 1 uM; type: protein-complex assay; in short: as §2
[22] = Growth inhibition human WI38 cells after 72 hrs by resazurin or MTT assay; type: cell-based; settings: WI-38 cells
[23] = test system: MCF7; experiment: Growth inhibition human MCF7 cells after 72 hrs by resazurin or MTT assay; type: functional; in short: as §1
[24] = molecular target: T2, Cyclin-dependent kinase 5/CDK5 activator 1 (Homo sapiens); experiment: Inhibition of CDK5/p35 (unknown origin) at 1 uM; type: protein-complex assay; in short: as §2
[25] = test system: Glycogen synthase kinase-3 alpha (Homo sapiens), P49840 [UNDEFINED MUTATION]; experiment: Inhibition of human GSKalpha S449A mutant (2 to 3nd residues) at 1 uM using YRRAAVPPSPSLSRHSSPHQS(p) EDEEE as substrate incubated for 40 mins in presence of [gamma-33P]-ATP by scintillation counting method relative to control; in short: as §3
[26] = molecular target: CDK3/Cyclin E (Homo sapiens) (UniProt P24864+Q00526); experiment: Inhibition of CDK3/cyclin-E (unknown origin) at 1 uM; type: protein-complex assay; in short: as §2
[27] = Inhibition of CYP4501A in human liver microsomes using ethoxyresorufin O-deethylation as substrate by LC-MS/MS analysis
[28] = test system: MDA-MB-453; experiment: Growth inhibition human MDA-MB-453 cells after 72 hrs by resazurin or MTT assay; type: functional; in short: as §1
[29] = molecular target: Cyclin-dependent kinase 14/Cyclin-Y (Homo sapiens) (UniProt O94921+Q8ND76); experiment: Inhibition of CDK14/Cyclin Y (unknown origin) at 1 uM; type: protein-complex assay; in short: as §2
[30] = test system: PANC-1; experiment: Growth inhibition human PANC-1 cells after 72 hrs by resazurin or MTT assay; type: functional; in short: as §1
[31] = molecular target: Glycogen synthase kinase-3 alpha (Homo sapiens, UniProt P49840); experiment: Inhibition of human GSKalpha S449A mutant (2 to 3nd residues) using YRRAAVPPSPSLSRHSSPHQS(p) EDEEE as substrate incubated for 40 mins in presence of [gamma-33P]-ATP by scintillation counting method; in short: as §4
[32] = test system: Glycogen synthase kinase-3 beta (Homo sapiens), P49841 [UNDEFINED MUTATION]; experiment: Inhibition of human GSKbeta H350L mutant (2 to 3nd residues) at 1 uM using YRRAAVPPSPSLSRHSSPHQS(p) EDEEE as substrate incubated for 40 mins in presence of [gamma-33P]-ATP by scintillation counting method relative to control; in short: as §3
[33] = test system: COLO 205; experiment: Growth inhibition human COLO 205 cells after 72 hrs by resazurin or MTT assay; type: functional; in short: as §1
[34] = molecular target: Cyclin-Y/Cyclin-dependent kinase 16 (Homo sapiens) (UniProt Q00536+Q8ND76); experiment: Inhibition of CDK16/Cyclin Y (unknown origin) at 1 uM; type: protein-complex assay; in short: as §2

Sequence of CDK8/Cyclin C (P49336 whole entry): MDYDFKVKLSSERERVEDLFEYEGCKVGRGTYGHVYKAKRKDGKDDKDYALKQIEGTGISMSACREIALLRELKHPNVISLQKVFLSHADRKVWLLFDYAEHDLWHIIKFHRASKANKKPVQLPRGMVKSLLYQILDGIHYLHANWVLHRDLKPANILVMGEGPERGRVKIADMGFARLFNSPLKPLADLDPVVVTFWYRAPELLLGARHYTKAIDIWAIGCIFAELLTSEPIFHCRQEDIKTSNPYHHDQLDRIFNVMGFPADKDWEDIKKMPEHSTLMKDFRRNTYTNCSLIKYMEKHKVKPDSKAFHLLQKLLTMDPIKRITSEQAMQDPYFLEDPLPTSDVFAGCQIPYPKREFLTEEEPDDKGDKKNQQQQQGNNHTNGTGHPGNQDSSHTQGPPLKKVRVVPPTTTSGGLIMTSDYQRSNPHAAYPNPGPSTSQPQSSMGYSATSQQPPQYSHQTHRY
Sequence of CDK8/Cyclin C (P24863 whole entry, further chain): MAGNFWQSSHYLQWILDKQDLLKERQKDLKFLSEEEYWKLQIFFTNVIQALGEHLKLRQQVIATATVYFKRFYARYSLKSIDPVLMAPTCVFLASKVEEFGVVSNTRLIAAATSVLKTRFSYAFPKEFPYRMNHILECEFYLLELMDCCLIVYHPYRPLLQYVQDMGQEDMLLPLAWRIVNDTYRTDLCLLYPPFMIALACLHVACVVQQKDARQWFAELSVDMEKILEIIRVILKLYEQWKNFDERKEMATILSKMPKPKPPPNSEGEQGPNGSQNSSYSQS
T2 sequence (Q00535 whole entry): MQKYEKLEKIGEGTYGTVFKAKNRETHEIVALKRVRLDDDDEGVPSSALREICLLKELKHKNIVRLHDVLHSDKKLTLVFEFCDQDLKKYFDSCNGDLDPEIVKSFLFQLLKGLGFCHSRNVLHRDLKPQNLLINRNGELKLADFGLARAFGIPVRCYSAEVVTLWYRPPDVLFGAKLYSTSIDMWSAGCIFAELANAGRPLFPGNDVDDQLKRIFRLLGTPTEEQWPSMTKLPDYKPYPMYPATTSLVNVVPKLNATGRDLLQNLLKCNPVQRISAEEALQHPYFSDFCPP
T2 sequence (Q15078 99-307 partner limits assumed): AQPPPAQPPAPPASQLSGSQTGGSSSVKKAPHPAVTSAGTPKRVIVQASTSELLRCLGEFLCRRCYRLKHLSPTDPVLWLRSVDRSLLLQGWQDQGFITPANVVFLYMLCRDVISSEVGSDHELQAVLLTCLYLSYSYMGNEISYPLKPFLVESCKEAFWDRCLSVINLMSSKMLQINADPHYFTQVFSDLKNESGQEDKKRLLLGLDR
Sequence of CDK3/Cyclin E (Homo sapiens) (P24864 whole entry, looked up): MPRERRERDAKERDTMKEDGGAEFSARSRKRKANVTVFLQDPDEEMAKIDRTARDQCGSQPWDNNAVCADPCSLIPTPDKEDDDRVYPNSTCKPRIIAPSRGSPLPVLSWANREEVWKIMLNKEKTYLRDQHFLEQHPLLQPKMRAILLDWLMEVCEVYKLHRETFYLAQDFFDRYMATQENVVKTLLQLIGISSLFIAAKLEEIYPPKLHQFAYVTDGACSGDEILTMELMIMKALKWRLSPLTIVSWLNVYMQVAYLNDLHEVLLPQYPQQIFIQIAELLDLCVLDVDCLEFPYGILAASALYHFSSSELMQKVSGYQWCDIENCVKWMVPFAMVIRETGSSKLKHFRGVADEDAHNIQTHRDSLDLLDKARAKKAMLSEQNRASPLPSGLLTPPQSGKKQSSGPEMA
Sequence of CDK3/Cyclin E (Homo sapiens) (Q00526 whole entry, looked up): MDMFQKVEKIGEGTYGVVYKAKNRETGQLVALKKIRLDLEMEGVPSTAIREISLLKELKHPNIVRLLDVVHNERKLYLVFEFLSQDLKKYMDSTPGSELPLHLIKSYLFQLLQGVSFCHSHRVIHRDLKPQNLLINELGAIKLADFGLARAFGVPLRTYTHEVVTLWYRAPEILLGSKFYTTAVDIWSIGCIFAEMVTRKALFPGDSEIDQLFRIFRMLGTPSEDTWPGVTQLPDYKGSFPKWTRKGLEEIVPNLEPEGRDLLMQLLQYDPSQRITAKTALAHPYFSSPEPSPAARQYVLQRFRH
Sequence of CDK17/Cyclin-Y (Homo sapiens) (Q00537 whole entry): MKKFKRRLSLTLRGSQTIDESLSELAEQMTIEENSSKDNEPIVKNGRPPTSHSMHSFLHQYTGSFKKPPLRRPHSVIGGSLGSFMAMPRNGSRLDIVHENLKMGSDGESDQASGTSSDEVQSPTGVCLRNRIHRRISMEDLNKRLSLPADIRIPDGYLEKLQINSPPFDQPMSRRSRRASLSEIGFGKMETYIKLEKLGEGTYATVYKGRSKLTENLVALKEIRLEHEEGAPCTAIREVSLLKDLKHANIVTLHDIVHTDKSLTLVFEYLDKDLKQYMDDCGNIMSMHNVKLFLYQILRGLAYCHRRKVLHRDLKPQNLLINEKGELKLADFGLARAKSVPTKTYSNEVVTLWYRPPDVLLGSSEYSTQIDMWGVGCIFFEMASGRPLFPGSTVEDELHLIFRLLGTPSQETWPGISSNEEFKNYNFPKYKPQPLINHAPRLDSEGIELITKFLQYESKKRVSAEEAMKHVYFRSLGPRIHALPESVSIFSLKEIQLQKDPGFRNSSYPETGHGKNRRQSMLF
Sequence of CDK17/Cyclin-Y (Homo sapiens) (Q8ND76 2-341 partner limits assumed): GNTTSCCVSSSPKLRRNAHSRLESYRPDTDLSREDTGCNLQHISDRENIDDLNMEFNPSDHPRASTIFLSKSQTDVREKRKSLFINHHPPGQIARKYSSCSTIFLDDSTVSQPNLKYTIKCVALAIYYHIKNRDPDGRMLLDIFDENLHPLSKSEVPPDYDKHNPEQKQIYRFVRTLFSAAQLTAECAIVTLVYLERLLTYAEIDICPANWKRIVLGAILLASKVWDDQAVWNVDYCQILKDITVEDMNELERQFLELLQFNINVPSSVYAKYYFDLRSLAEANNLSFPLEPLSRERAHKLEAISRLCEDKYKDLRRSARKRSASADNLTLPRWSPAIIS
Sequence of Glycogen synthase kinase-3 alpha (Homo sapiens), P49840 [UNDEFINED MUTATION] (P49840 whole entry, looked up, stated change not applied): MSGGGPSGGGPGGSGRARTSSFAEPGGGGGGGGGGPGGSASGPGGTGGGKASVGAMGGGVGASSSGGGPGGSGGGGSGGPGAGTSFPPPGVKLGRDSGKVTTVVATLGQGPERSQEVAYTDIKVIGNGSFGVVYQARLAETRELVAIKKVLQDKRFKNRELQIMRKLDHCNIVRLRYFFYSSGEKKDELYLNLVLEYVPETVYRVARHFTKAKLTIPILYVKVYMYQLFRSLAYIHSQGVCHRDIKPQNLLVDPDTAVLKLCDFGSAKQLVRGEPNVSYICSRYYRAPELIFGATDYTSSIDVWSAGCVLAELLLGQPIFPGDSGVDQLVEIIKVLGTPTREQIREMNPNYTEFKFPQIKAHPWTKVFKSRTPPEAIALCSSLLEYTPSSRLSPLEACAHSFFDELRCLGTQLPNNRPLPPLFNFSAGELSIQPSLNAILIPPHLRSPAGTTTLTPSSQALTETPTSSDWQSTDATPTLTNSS

Structure (SMILES): O=C1NCCC12CCN(c1c(Cl)cncc1-c1cccc3ccccc13)CC2
GI50 [1]: 0.82 µM
Ki [2]: 0.016 µM

Structure (SMILES): O=C1NCCC12CCN(c1c(Cl)cncc1-c1cncc3ccccc13)CC2
GI50 [1]: 7.55 µM
Ki [2]: 0.066 µM

Structure (SMILES): COc1ccc(-c2cncc(Cl)c2N2CCC3(CCNC3=O)CC2)c2ccccc12
GI50 [1]: 33.2 µM
Ki [2]: 0.026 µM

Structure (SMILES): O=C1NCCC12CCN(c1c(Cl)cncc1-c1coc3ccccc13)CC2
GI50 [1]: 29.2 µM
Ki [2]: 0.048 µM

Structure (SMILES): Cc1ccc(-c2cncc(Cl)c2N2CCC3(CCNC3=O)CC2)c2ccccc12
GI50 [1]: 0.71 µM
Ki [2]: 0.022 µM

Structure (SMILES): O=C1NCCC12CCN(c1c(Cl)cncc1-c1cc3ccccc3s1)CC2
GI50 [3]: 29.3 µM
inhibition [4]: inactive
GI50 [5]: 17.9 µM
GI50 [6]: 42.7 µM
GI50 [7]: 34.2 µM
Ki [8]: 0.134 µM
inhibition [9]: > 50%
inhibition [10]: inactive
inhibition [11]: inactive
inhibition [12]: inactive
GI50 [13]: 2.69 µM
GI50 [1]: 0.58 µM
Ki [14]: 0.018 µM
GI50 [15]: 17.6 µM
GI50 [16]: 5.81 µM
inhibition [17]: inactive
inhibition [18]: inactive
Ki [2]: 0.014 µM
inhibition [19]: inactive
inhibition [20]: inactive
inhibition [21]: inactive
GI50 at 72 h [22]: 35 µM
GI50 [23]: > 50 µM
inhibition [24]: inactive
inhibition [25]: > 50%
inhibition [26]: inactive
IC50 [27]: 16.6 µM
GI50 [28]: 17.4 µM
inhibition [29]: inactive
GI50 [30]: > 50 µM
Ki [31]: 0.043 µM
inhibition [32]: > 50%
GI50 [33]: > 50 µM
inhibition [34]: inactive

Structure (SMILES): O=C1NCCC12CCN(c1c(Cl)cncc1-c1cccc3cnccc13)CC2
GI50 [1]: 62.3 µM
Ki [2]: 0.052 µM

Structure (SMILES): O=C1NCCC12CCN(c1c(Cl)cncc1-c1c[nH]c3ccccc13)CC2
GI50 [1]: 8.77 µM
Ki [2]: 0.056 µM

Structure (SMILES): Cn1ncc2c(-c3cncc(Cl)c3N3CCC4(CCNC4=O)CC3)cccc21
GI50 [1]: 27.7 µM
Ki [2]: 0.458 µM

Structure (SMILES): O=C1NCCC12CCN(c1c(Cl)cncc1-c1cccc3ncccc13)CC2
GI50 [1]: 3.65 µM
Ki [2]: 0.022 µM

More lines, in order of falling GI50 [1], values ahead:

GI50 [1]: 64.2 µM
Ki [2]: 3.14 µM
Structure (SMILES): O=C1NCCC12CCN(c1c(Cl)cncc1-c1cccc3ccncc13)CC2

GI50 [1]: 40.2 µM
Ki [2]: 1.3 µM
Structure (SMILES): O=C1NCCC12CCN(c1c(Cl)cncc1-c1cn(S(=O)(=O)c3ccccc3)c3ncccc13)CC2

GI50 [1]: 6.35 µM
Ki [2]: 0.024 µM
Structure (SMILES): O=C1NCCC12CCN(c1c(Cl)cncc1-c1cccc3c1sc1ccccc13)CC2

GI50 [1]: 5.34 µM
Ki [2]: 0.346 µM
Structure (SMILES): O=C1NCCC12CCN(c1c(Cl)cncc1-c1cnn(Cc3ccccc3)c1)CC2

GI50 [1]: 1.91 µM
Ki [2]: 0.019 µM
Structure (SMILES): O=C1NCCC12CCN(c1c(Cl)cncc1-c1cccc3[nH]ccc13)CC2
